Activity calls are given as the source filed them. No cut-off for these calls is given here.

Data set [1] deals with Cannabinoid receptor 2 (Homo sapiens, UniProt P34972). The experiment in a line: Displacement of [3H]CP55940 from human CB2 expressed in CHOK1 cell membranes. In general terms: Loss of bound radioactivity is the signal in a displacement assay; it reports binding, not function.
The target in data set [2] is Cannabinoid receptor 1 (Homo sapiens, UniProt P21554). Put plainly: Displacement of [3H]CP55940 from human CB1 expressed in CHOK1 cell membranes.
The nature of data set [3]: Aqueous kinetic solubility of the compound in 10 mM phosphate buffer at pH 1.6 after 90 mins by LC/MS analysis. The settings on record: read-out: Kinetic_solubility. The format is physicochemical. The essentials: (§1)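 10 mM DMSO stocks diluted into 10 mM phosphate buffer (final DMSO 1%), shaken 90 min at room temperature, filtered through 0.4 μm plates. Filtrate concentration quantified by LC/MS against a six-point standard curve. Mean of three determinations.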

The nature of data set [4]: Aqueous kinetic solubility of the compound in 10 mM phosphate buffer at pH 7.4 after 90 mins by LC/MS analysis. The format is physicochemical. The settings on record: read-out: Kinetic_solubility. The essentials:
as §1

Data set [5] in a line: Drug uptake in alcohol-induced hepatic steatosis C57BL/6 mouse model brain at 1.25 mg/kg, po bid administered via gavage treated for 2 weeks measured at 16 hrs post last dose by LC-MS method. Type of data set: ADME, organism-based. The settings on record: in vivo.
The subject of data set [6] is Mus musculus. Put plainly: Anti-hepatic steatosis activity in alcohol-induced hepatic steatosis C57BL/6 mouse model assessed as reduction in hepatic lipid accumulation at 1.25 mg/kg, po bid administered via gavage treated for 2 weeks by oil red o-staining based histopathological assay. Type of data set: functional, organism-based. The gist of the method:
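Female C57BL6 mice on Lieber-DeCarli liquid diet; ethanol raised progressively 1 to 5% (v/v) over 15 days, then 4 further weeks; pair-fed controls on control diet. Drug suspended in 0.5% sodium carboxymethylcellulose, 1% NMP, 0.3% Tween 80, given 1.25 mg/kg twice daily by gavage for last 2 weeks. Liver sections (10 μm, OCT) stained with Oil Red O; droplets counted in six grids per image; n = 6 per group; ANOVA.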

A short description of data set [7]: Drug uptake in C57BL/6 mouse brain at 1.25 mg/kg, po bid administered via gavage treated for 7 days measured at 0.5 to 24 hrs post last dose. The format is ADME, organism-based. Conditions: in vivo.
The test system of data set [8] is Mus musculus. Put plainly: Suppression of CP55940-induced hypothermia in C57BL/6 mouse assessed as reduction in body temperature at 10 mg/kg, po administered via gavage pretreated for 30 mins followed by CP55940 addition measured at regular interval up to 4 hrs. Type of data set: ADME, organism-based. Conditions: in vivo. The gist of the method: (§2)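 Female C57BL6 mice, acclimated 2 weeks, given test agent or vehicle by oral gavage; after 30 min, CP55940 0.56 mg/kg ip in corn oil. Rectal temperature recorded at regular intervals up to 4 h. Six animals per group; means and standard deviations; two-way ANOVA versus vehicle.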

Data set [9] is filed under the species Homo sapiens. The experiment in a line: Selectivity ratio of Ki for human CB2 to Ki for human CB1. The gist of the method: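 Displacement of [3H]CP55940 binding to membranes from CHO cells overexpressing human CB1 or human CB2. Ki was determined at each receptor, and the ratio was taken as Ki(hCB2)/Ki(hCB1). Values are averages of three to six measurements.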

The nature of data set [10]: Drug uptake in C57BL/6 mouse brain at 5 mg/kg, po after 0.6 to 24 hrs by LC-MS method. Type of data set: ADME, organism-based. Conditions: in vivo.
Data set [11] has as its system Mus musculus. The experiment in a line: Suppression of CP55940-induced hypothermia in C57BL/6 mouse assessed as reduction in body temperature at 30 mg/kg, po administered via gavage pretreated for 30 mins followed by CP55940 addition measured at regular interval up to 4 hrs. The format is ADME, organism-based. Conditions: in vivo. The essentials:
as §2

Chain of Cannabinoid receptor 2 (P34972 whole entry): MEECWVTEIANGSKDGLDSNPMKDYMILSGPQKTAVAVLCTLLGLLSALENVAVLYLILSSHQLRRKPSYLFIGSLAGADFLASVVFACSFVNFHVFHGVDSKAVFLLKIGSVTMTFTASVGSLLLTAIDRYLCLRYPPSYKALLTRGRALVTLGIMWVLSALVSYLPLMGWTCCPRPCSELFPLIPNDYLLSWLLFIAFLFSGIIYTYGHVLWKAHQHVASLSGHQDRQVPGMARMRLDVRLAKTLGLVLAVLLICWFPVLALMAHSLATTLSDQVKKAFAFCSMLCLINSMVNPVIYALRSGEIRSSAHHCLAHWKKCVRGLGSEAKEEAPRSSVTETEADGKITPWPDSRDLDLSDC
Chain of Cannabinoid receptor 1 (P21554 whole entry): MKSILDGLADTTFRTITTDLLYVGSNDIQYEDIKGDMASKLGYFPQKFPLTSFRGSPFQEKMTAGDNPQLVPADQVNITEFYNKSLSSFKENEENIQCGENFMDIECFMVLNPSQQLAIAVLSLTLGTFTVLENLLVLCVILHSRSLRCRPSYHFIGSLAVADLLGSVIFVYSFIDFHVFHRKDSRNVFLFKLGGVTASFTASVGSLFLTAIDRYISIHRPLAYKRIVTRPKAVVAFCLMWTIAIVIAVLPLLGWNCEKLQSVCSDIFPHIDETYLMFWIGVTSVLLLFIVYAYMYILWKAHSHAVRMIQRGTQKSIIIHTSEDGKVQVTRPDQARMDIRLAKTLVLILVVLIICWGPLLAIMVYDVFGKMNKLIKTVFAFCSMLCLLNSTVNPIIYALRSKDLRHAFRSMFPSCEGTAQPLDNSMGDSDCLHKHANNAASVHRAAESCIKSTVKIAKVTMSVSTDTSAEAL

Regarding `COc1ccccc1N1CCN(c2ncnc3c2nc(-c2ccccc2Cl)n3-c2ccc(Cl)cc2)CC1`, the inhibition constant (Ki) – broadly, the dissociation constant of the complex between target and ligand, obtained from inhibition or displacement – turned out to be 5000 nM in data set [1] and 2 nM in data set [2].

Take `Clc1ccc(-n2c(-c3ccccc3Cl)nc3c(N4CCN(Cc5ccccc5Cl)CC4)ncnc32)cc1`: the solubility kinetic at […] in [3] is greater than 200 µM; in data set [4], less than 0.4 µM. The Drug uptake result in data set [5] and in [7] was “Not Active” throughout. Further, the outcome in [6] was Active. In [8], the Activity result was “Non-Toxic”.

In data set [1], `Clc1ccc(-n2c(-c3ccccc3Cl)nc3c(N4CCN(c5ccccc5)CC4)ncnc32)cc1` came in with an inhibition constant Ki greater than 10000 nM.

In the case of `Clc1ccc(-n2c(-c3ccccc3Cl)nc3c(N4CCN(Cc5ccccc5)CC4)ncnc32)cc1`, the Ki is 430 nM in [1] and 4 nM in [2]. Besides, the Ratio Ki in [9] stood at 110.

For `N#Cc1ccc(N2CCN(c3ncnc4c3nc(-c3ccccc3Cl)n4-c3ccc(Cl)cc3)CC2)cc1`, the Ki in data set [1] is greater than 10000 nM.

In the case of `Cc1ccc(CN2CCN(c3ncnc4c3nc(-c3ccccc3Cl)n4-c3ccc(Cl)cc3)CC2)cc1`, the inhibition constant Ki in data set [1] was greater than 10000 nM.

In the case of `COc1ccc(N2CCN(c3ncnc4c3nc(-c3ccccc3Cl)n4-c3ccc(Cl)cc3)CC2)cc1`, in [1], the Ki is greater than 10000 nM.

As for `Oc1cccc(N2CCN(c3ncnc4c3nc(-c3ccccc3Cl)n4-c3ccc(Cl)cc3)CC2)c1`, the figures for the Ki in data set [1] and in data set [2] were greater than 10000 nM and 25 nM, respectively.

Take `Clc1ccc(CN2CCN(c3ncnc4c3nc(-c3ccccc3Cl)n4-c3ccc(Cl)cc3)CC2)cc1`: in [1], the Ki was greater than 10000 nM.

In turn, `COc1ccc(CN2CCN(c3ncnc4c3nc(-c3ccccc3Cl)n4-c3ccc(Cl)cc3)CC2)cc1` yielded a Ki in [1] greater than 10000 nM.

Regarding `FC(F)(F)Oc1ccccc1CN1CCN(c2ncnc3c2nc(-c2ccccc2Cl)n3-c2ccc(Cl)cc2)CC1`, the Ki in [1] is greater than 10000 nM.

On to `Cc1c(C(=O)NN2CCCCC2)nn(-c2ccc(Cl)cc2Cl)c1-c1ccc(Cl)cc1` [RIMONABANT], for which, in [10], the Drug uptake entry is “Active”.

With `N#Cc1ccccc1N1CCN(c2ncnc3c2nc(-c2ccccc2Cl)n3-c2ccc(Cl)cc2)CC1`, in data set [1], the Ki is greater than 10000 nM.

`Clc1ccc(-n2c(-c3ccccc3Cl)nc3c(N4CCN(CCc5ccncc5)CC4)ncnc32)cc1`: the Ki in data set [1] was found to be 630 nM; in data set [2] it was 12 nM. For the same molecule, in data set [9], the Ratio Ki is 52.

Turning to `CCNC1(C(N)=O)CCN(c2ncnc3c2nc(-c2ccccc2Cl)n3-c2ccc(Cl)cc2)CC1` [OTENABANT], in data set [11], the Activity result was “Toxic”.

The molecule `Cc1ccccc1CN1CCN(c2ncnc3c2nc(-c2ccccc2Cl)n3-c2ccc(Cl)cc2)CC1` had a Ki in [1] of 4600 nM.

Regarding `N#CC(c1ccccc1)N1CCN(c2ncnc3c2nc(-c2ccccc2Cl)n3-c2ccc(Cl)cc2)CC1` (stereo not given), the Ki in data set [1] stood at 460 nM; in [2] it was 7 nM. The Ratio Ki in data set [9] is 66.

For the origin of these results see ChEMBL document CHEMBL4219244, “Blocking Alcoholic Steatosis in Mice with a Peripherally Restricted Purine Antagonist of the Type 1 Cannabinoid Receptor” (J Med Chem, 2018).
